M5 PAM: CHRM5 positive allosteric modulation; P08912; activation, % at 3 µM; CHO-K1 hM5, Fluo-8 calcium, ACh EC20 PAM; 0% = ACh EC20, 100% = ACh EC100; 0.3% of 360,000 active;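 active means activation above the run cutoff, the mean activation of all test compounds plus 3 SD, cut at about 18% in these data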
Target sequence (P08912 whole entry, looked up): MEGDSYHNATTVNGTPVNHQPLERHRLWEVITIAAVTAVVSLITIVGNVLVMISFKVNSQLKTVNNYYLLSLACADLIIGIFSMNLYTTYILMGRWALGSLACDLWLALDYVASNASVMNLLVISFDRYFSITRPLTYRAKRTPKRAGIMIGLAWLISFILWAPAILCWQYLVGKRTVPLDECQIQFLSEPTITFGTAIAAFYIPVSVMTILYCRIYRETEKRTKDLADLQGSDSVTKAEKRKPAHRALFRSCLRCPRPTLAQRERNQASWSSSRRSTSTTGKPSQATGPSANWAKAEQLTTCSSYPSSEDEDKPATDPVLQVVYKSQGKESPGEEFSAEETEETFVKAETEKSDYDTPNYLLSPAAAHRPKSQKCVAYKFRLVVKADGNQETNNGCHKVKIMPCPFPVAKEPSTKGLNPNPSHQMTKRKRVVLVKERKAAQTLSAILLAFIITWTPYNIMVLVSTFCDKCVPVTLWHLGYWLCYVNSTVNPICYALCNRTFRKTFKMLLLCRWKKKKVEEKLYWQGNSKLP
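Replicates: One well per compound, no replicates | System: Human M5 receptor in CHO-K1 cells | Benchmarks: Low control EC20 acetylcholine (0%), high control EC100 acetylcholine (100%) | Probe or stimulus: Acetylcholine, EC20 level | Times: Fluo-8 loading 80 min at 37 °C plus 30 min room temperature | Signal: Intracellular calcium via Fluo-8 fluorescence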
M4 PAM: potentiates acetylcholine response at human M4 receptor; CHO-K1 hM4/Gqi5, Fluo-8 calcium fluorescence, ACh EC20; 0% = ACh EC20, 100% = maximal ACh; activation, % at 3 µM; 0.4% of 360,000 active;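 active means activation above its plate's cutoff, the mean activation of sample wells plus 3 SD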
M5 ag: CHRM5 agonism in calcium assay | CHO-K1 hM5 cells, Fluo-8 calcium fluorescence; 0% DMSO wells, 100% maximal acetylcholine response | activation, % at 3 µM | 0.19% of 360,000 active | P08912;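 active means activation above the run's mean over test compounds plus 3 SD, cut at about 23% in these data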;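 further: signal is peak over basal fluorescence ratio across the kinetic read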
M4 ag: agonists of human muscarinic M4 receptor (CHRM4) | P08173 | CHO-K1 hM4/Gqi5, Fluo-8 calcium fluorescence; vehicle 0%, full acetylcholine response 100% | 0.14% of 360,000 active | activation, % at 3 µM;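 active means activation above the run mean over all test wells plus 3 SD, cut at about 32% in these data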;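 further: peak over basal fluorescence ratio per well then scaled between controls; 0% = DMSO wells and 100% = acetylcholine at EC100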
M5 antag: blocks acetylcholine activation of human M5 receptor; P08912; CHO-hM5 cells, Fluo-8 calcium fluorescence, ACh EC80; inhibition, % at 3 µM; 0.59% of 360,000 active; AID 624040;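 active means inhibition above a per-plate cutoff, the mean of that plate's test compounds plus 3 SD, cut at about 27% in these data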;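 further: 0% = acetylcholine EC80 with DMSO and 100% = DMSO without agonist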
CHRM4 antagonist: blocks acetylcholine activation of human M4 receptor | P08173 | CHO-hM4 cells, ACh EC80, Fluo-8 calcium fluorescence | inhibition, % at 3 µM | AID 624125 | 0.73% of 360,000 active;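 active means inhibition above its plate's cutoff, the mean inhibition of sample wells plus 3 SD, cut at about 27% in these data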;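 further: 0% = acetylcholine EC80 with DMSO and 100% = DMSO without agonist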
* = called active by the depositor. Hits are enriched below; roughly 1.8% of the tested compounds scored in any of these assays.

SMILES	M5 PAM	M4 PAM	M5 ag	M4 ag	M5 antag	CHRM4 antagonist
CC1CC(C)CN(S(=O)(=O)c2ccc3c(c2)oc(=O)n3CC(=O)NCCCOC(C)C)C1 (configuration not stated)	3.9	-1.9	3.4	1.7	-1.9	-4.0
COCCn1cnc2c1c(=O)n(CC(=O)Nc1cc(C)on1)c(=O)n2Cc1ccccc1	-3.4	23.8*	-4.9	0.9	-0.6	4.0
O=C(CN(Cc1cccs1)C(=O)CNS(=O)(=O)c1ccc(Cl)cc1)NCC1CCCO1 (configuration not stated)	3.6	0.5	1.1	2.4	1.3	3.1
COc1cccc(NC(=O)c2ccccc2Oc2ccccc2)c1	-1.4	-6.5	-3.6	-2.1	7.3	-1.4
CC(=O)N1CCOc2ccc(S(=O)(=O)NCC3CCC(C(=O)NCCC(C)C)CC3)cc21 (configuration not stated)	4.4	15.5*	-5.1	2.5	-3.1	2.7
Cc1ccc(C(=O)Nc2ncc([N+](=O)[O-])s2)cc1	-18.7	-6.3	2.4	15.3	31.6*	5.1
CN1CCN(C2=Cc3ccc(Cl)cc3Sc3ccc(F)cc32)CC1	-9.6	-11.2	-10.0	9.6	5.2	18.3
C[C@H]1CN([C@@H](C)CO)C(=O)Cc2cc(NC(=O)CCC(F)(F)F)ccc2O[C@H]1CN(C)S(=O)(=O)c1ccc(F)cc1	-2.2	-17.0	-0.8	-0.6	10.7	62.9*
C1=C(c2ccc(-c3ccccc3)cc2)Nc2ncnn2C1c1ccco1 (configuration not stated)	-34.1	-16.8	52.5*	61.7*	16.2	27.3*
Cc1ncc(CN2CCCC(C(=O)Nc3ccc(-c4ccco4)cc3)C2)n1C (configuration not stated)	-2.5	-11.9	-7.7	0.6	5.8	30.9*
C[C@@]12C(=O)Nc3cc(F)ccc3C(=O)N1[C@H]1c3ccccc3OC[C@@H]1[C@@H]2c1ccccc1	-36.3	-21.4	-3.1	3.5	11.8	73.3*
COc1ccc(CCn2c(S)nc3ccccc3c2=O)cc1	2.7	4.5	0.1	1.3	-3.3	-8.0
CCOC(=O)C1CCN(C(=O)COC(=O)CN(C)S(=O)(=O)c2ccc(NC(C)=O)cc2)CC1	-2.8	3.4	-3.1	0.6	10.7	2.0
Brc1cnc2nc[nH]c2c1	-9.7	3.1	-3.6	0.7	16.3	-5.6
O=C(O)C1CCC(=O)N(C2CC2)C1c1ccccc1 (configuration not stated)	12.0	0.4	2.0	0.3	-8.7	1.9
CN(c1ccccc1)S(=O)(=O)c1cc(C(=O)NCc2ccco2)ccc1Cl	-1.2	-1.1	-0.3	4.6	2.8	-4.0
C/C(=N\Nc1nc2ccccc2s1)c1ccc(Br)s1	-5.4	-7.7	-0.9	-0.9	9.5	2.1
Cc1cc(C)n(-c2cccc(F)n2)n1	19.1*	1.0	3.7	0.1	-0.5	3.5
CCC(=O)c1ccc(OCC(O)CN2CCN(C(c3ccccc3)c3ccccc3)CC2)cc1 (configuration not stated)	-27.7	-13.8	-6.0	1.0	15.6	44.3*
Cc1ccc(NC(=O)Nc2ccccc2)cc1[N+](=O)[O-]	-20.8	-27.1	9.8	18.6	16.0	17.2
O=C(O)CCCC(=O)N1CCCC1	20.6*	13.4	1.2	1.4	-16.2	-8.4
CC(C)c1cc(-c2cc(C(=O)NCc3ccccc3)on2)nc(NCC2CC2)n1	7.9	-6.5	36.5*	42.9*	27.9*	41.3*
OC(c1ccc(F)cc1)c1nc(-c2cnc3ccccc3c2)cs1 (configuration not stated)	-5.3	-2.3	1.2	6.7	4.8	-6.2
OCC1(Cc2ccccc2)CCN(Cc2ccc(-c3ccco3)cc2)CC1	-8.5	-20.1	-14.5	2.2	12.2	30.1*
CCOc1ccc(OCCSc2nc3ccccc3[nH]2)cc1	-14.2	-3.6	1.5	10.7	8.9	4.2
SMILES	M5 PAM	M4 PAM	M5 ag	M4 ag	M5 antag	CHRM4 antagonist
CCn1cc([N+](=O)[O-])c(C(=O)N2N=C(c3cccc4ccccc34)CC2c2ccccc2O)n1 (configuration not stated)	29.1*	4.6	-3.1	4.8	1.5	15.0
CCN(C(=O)COC(=O)c1ccccc1Oc1ccccc1)c1c(N)n(Cc2ccccc2)c(=O)[nH]c1=O	-4.7	24.8*	-0.4	1.8	13.2	-6.4
Nc1nc(-c2ccc3c(c2)CCCC3)cs1	19.8*	11.9	-1.8	-1.8	9.7	-15.3
COc1ccccc1CNC(=O)CN1C(=O)c2ccc([N+](=O)[O-])cc2C1=O	-11.5	-8.7	-2.5	3.9	29.6*	11.5
CCN1C(=O)N/C(=C/c2cc(C)n(Cc3ccccc3)c2C)C1=O	-0.1	5.4	-0.1	3.2	2.9	6.2
CC(C)[C@@H](CO)NC(=O)[C@H]1O[C@@H](n2cnc3c(N)ncnc32)[C@H](O)[C@@H]1O	6.1	4.2	0.9	0.8	2.6	3.2
CS(=O)(=O)c1nc(S(=O)(=O)c2ccc(Cl)cc2)c(NCc2ccccn2)s1	-4.5	-0.4	-2.8	3.8	-6.1	2.9
CN(C)CC1CC/C(=C\c2ccc(O)cc2)C1=O (configuration not stated)	-8.3	-3.2	3.1	8.0	9.9	38.5*
Cc1cc(NC(=O)CSc2nnc(COc3cccc(C)c3C)n2Cc2ccco2)no1	3.8	28.8*	1.7	0.9	-5.3	-6.6
COc1ccc(CCNC(=O)CSc2nn3c(=O)c(C)nnc3s2)cc1OC	0.1	17.3*	-4.8	0.2	0.4	-5.0
CCc1sc(C(=O)Nc2ncccc2O)cc1C	-7.0	20.4*	-5.1	-0.5	-2.0	-5.4
CC(C)NS(=O)(=O)c1ccc(NC(=O)C(C)Oc2ccc(C(=O)c3ccccc3)cc2)cc1 (configuration not stated)	-17.4	-46.1	64.7*	116.8*	46.7*	71.0*
COc1cc(/C=C2\SC(=O)N(c3ccc(Cl)cc3)C2=O)cc([N+](=O)[O-])c1O	2.3	3.1	0.0	-0.5	10.0	17.2
O=C(O)CC(SCC(=O)Nc1ccc(S(=O)(=O)N2CCCC2)cc1)C(=O)O (configuration not stated)	-4.7	7.1	-5.7	-0.7	-2.7	-18.5
Cn1c(=O)c2sccc2n2c(CCCC(=O)N3CCCCC3)nnc12	2.9	0.8	-1.1	1.5	0.2	-5.3

Assay outcomes deposited in PubChem BioAssay by The Scripps Research Institute Molecular Screening Center.
